Laboratory results reported in ChEMBL document CHEMBL1157246, “Cytotoxic isomalabaricane triterpenes from the marine sponge Rhabdastrella globostellata” (2006).
The source made the active and inactive calls. The calls are words filed in the database; no cut-off is given here.

What was measured:
L5178Y [1] = assay: Cytotoxicity against mouse L5178Y cells at 3 ug/mL after 72 hrs by MTT assay; assay type: functional
How it was run: (§1)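 Exponentially growing cells (3750 per well) were exposed to samples from EtOH 96% stocks for 72 h at 37 °C in 5% CO2. MTT (20 µL of 5 mg/mL in PBS, pH 7.4) was added for 3 h 45 min, then formazan was released with DMSO and read at 520 nm. Survival % was taken relative to untreated cells, with media containing 0.1% EGMME/DMSO as controls. Assays were run in triplicate and repeated three times.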

L5178Y [2] = assay: Cytotoxicity against mouse L5178Y cells at 10 ug/mL after 72 hrs by MTT assay; assay type: functional; how it was run: as §1
HeLa [3] = assay: Cytotoxicity against human HeLa cells at 3 ug/mL after 72 hrs by MTT assay; assay type: functional; how it was run: as §1
PC-12 [4] = assay: Cytotoxicity against rat PC12 cells after 72 hrs by MTT assay; assay type: functional; how it was run: as §1
Saccharomyces cerevisiae [5] = assay: Antifungal activity against Saccharomyces cerevisiae after 24 hrs by agar diffusion assay; assay type: functional, organism-based
How it was run: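 S. cerevisiae was inoculated on YPD agar, and MeOH-dissolved compounds were applied on 5 mm disks. Inhibition zones were recorded after 24 h at 27 °C, with nystatin 5 µg as positive control.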

L5178Y [6] = assay: Cytotoxicity against mouse L5178Y cells after 72 hrs by MTT assay; assay type: functional; how it was run: as §1
HeLa [7] = assay: Cytotoxicity against human HeLa cells at 10 ug/mL after 72 hrs by MTT assay; assay type: functional; how it was run: as §1
PC-12 [8] = assay: Cytotoxicity against rat PC12 cells at 3 ug/mL after 72 hrs by MTT assay; assay type: functional; settings: PC-12, 72 h; how it was run: as §1
HeLa [9] = assay: Cytotoxicity against human HeLa cells after 72 hrs by MTT assay; assay type: functional; how it was run: as §1
PC-12 [10] = assay: Cytotoxicity against rat PC12 cells at 10 ug/mL after 72 hrs by MTT assay; assay type: functional; settings: PC-12, 72 h; how it was run: as §1
Escherichia coli [11] = assay: Antibacterial activity against Escherichia coli DSM10290 at 10 ug after 24 hrs by agar diffusion assay; assay type: functional; settings: read-out: IZ
How it was run: (§2)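 Disks (5 mm) impregnated with compound dissolved in MeOH were laid on LB agar plates seeded with B. subtilis DSM2109 or E. coli DSM10290. Inhibition zones were read after 24 h at 37 °C. Streptomycin and gentamycin, 5 µg each, served as positive controls.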

PC-12 [12] = assay: Cytotoxicity against rat PC12 cells at 30 ug/mL after 72 hrs by MTT assay; assay type: functional, cell-based; how it was run: as §1
HeLa [13] = assay: Cytotoxicity against human HeLa cells at 30 ug/mL after 72 hrs by MTT assay; assay type: functional, cell-based; how it was run: as §1
Escherichia coli [14] = assay: Antibacterial activity against Escherichia coli DSM10290 at 5 ug after 24 hrs by agar diffusion assay; assay type: functional; settings: read-out: IZ; how it was run: as §2
Bacillus subtilis [15] = assay: Antibacterial activity against Bacillus subtilis DSM2109 at 5 ug after 24 hrs by agar diffusion assay; assay type: functional; settings: read-out: IZ; how it was run: as §2
Saccharomyces cerevisiae [16] = assay: Antifungal activity against Saccharomyces cerevisiae at 5 ug after 24 hrs by agar diffusion assay; assay type: functional, organism-based
How it was run: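 Paper disks (5 mm diameter) loaded with test material dissolved in MeOH were placed on YPD agar plates inoculated with S. cerevisiae. After 24 h of incubation at 27 °C, the zone of inhibition (mm) was recorded.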

Bacillus subtilis [17] = assay: Antibacterial activity against Bacillus subtilis DSM2109 at 10 ug after 24 hrs by agar diffusion assay; assay type: functional; settings: read-out: IZ; how it was run: as §2

| Molecule | inhibition at 3 µg/mL (L5178Y [1]) [%] | inhibition at 10 µg/mL (L5178Y [2]) [%] | inhibition at 3 µg/mL (HeLa [3]) [%] | ED50 (PC-12 [4]) [nmol] | Activity (Saccharomyces cerevisiae [5]) | ED50 (L5178Y [6]) [nmol] | inhibition at 10 µg/mL (HeLa [7]) [%] | inhibition at 3 µg/mL (PC-12 [8]) [%] | ED50 (HeLa [9]) [nmol] | inhibition at 10 µg/mL (PC-12 [10]) [%] | zone of inhibition at 10 µg/disc (Escherichia coli [11]) [mm] | Activity (PC-12 [12]) | Activity (HeLa [13]) | zone of inhibition at 5 µg/disc (Escherichia coli [14]) [mm] | zone of inhibition at 5 µg/disc (Bacillus subtilis [15]) [mm] | inhibition zone (IZ) (Saccharomyces cerevisiae [16]) [mm] | zone of inhibition at 10 µg/disc (Bacillus subtilis [17]) [mm] |
| --- | --- | --- | --- | --- | --- | --- | --- | --- | --- | --- | --- | --- | --- | --- | --- | --- | --- |
| CC(/C=C/C(O)C(C)(C)O)=C\C=C\C(C)=C1\C(=O)C[C@H]2[C@@]3(C)CC[C@@H](O)[C@](C)(C(=O)O)[C@@H]3CC[C@]12C (some centres not stated) [GLOBOSTELLATIC ACID L, M] | 100 | 100 | 0 | 27.52 | inactive | 0.92 | 42 | 0 | 27.87 | 30 | – | – | – | – | – | – | – |
| CC(C)=CCC(O[C@H]1OC[C@@H](O)[C@@H](O)[C@H]1O)/C(C)=C/C=C/C(C)=C1\C(=O)C[C@H]2[C@@]3(C)CC[C@@H](O)C(C)(C)[C@@H]3CC[C@]12C (some centres not stated) | 100 | 100 | 26 | 27.63 | inactive | 2.4 | 100 | 33 | 8.14 | 54 | 12 | – | – | – | – | – | – |
| CCOC(/C=C/C(C)=C/C=C/C(C)=C1/C(=O)C[C@H]2[C@@]3(C)CC[C@@H](OC(C)=O)[C@](C)(C(=O)O)[C@@H]3CC[C@]12C)C(C)(C)O (some centres not stated) [GLOBOSTELLATIC ACID J, K] | 24 | 100 | 0 | – | inactive | 8.28 | 0 | 0 | – | 0 | – | inactive | inactive | – | – | – | – |
| C/C(C(=O)/C=C/C(C)=C/C=C/C(C)(C)O)=C1/C(=O)C[C@H]2[C@@]3(C)CC[C@@H](O)[C@](C)(C(=O)O)[C@@H]3CC[C@]12C [GLOBOSTELLATIC ACID F] | 42 | 100 | 0 | – | inactive | 10.36 | 0 | 0 | – | 0 | – | inactive | inactive | – | – | – | – |
| CCOC(/C=C/C(C)=C/C=C/C(C)=C1/C(=O)C[C@H]2[C@@]3(C)CC[C@@H](O)[C@](C)(C(=O)O)[C@@H]3CC[C@]12C)C(C)(C)O (some centres not stated) [GLOBOSTELLATIC ACID H, I] | 100 | 100 | 8 | 28.07 | inactive | 0.31 | 23 | 16 | 46.05 | 41 | 10 | – | – | – | – | – | – |
| CN[C@@H]1[C@H](O[C@H]2[C@H](O[C@H]3[C@H](O)[C@@H](O)[C@H](N=C(N)N)[C@@H](O)[C@@H]3N=C(N)N)O[C@@H](C)[C@]2(O)C=O)O[C@@H](CO)[C@H](O)[C@H]1O [STREPTOMYCIN] | – | – | – | – | – | – | – | – | – | – | – | – | – | 13 | 20 | – | – |
| CC(=O)O[C@@H]1CC[C@@]2(C)[C@@H](CC[C@]3(C)/C(=C(\C)C(=O)/C=C/C(C)=C/C=C/C(C)(C)O)C(=O)C[C@@H]23)[C@@]1(C)C(=O)O [GLOBOSTELLATIC ACIDS A] | 100 | 100 | 0 | – | inactive | – | 0 | 0 | – | 0 | – | inactive | inactive | – | – | – | – |
| COC(/C=C/C(C)=C/C=C/C(C)=C1/C(=O)C[C@H]2[C@@]3(C)CC[C@@H](O)[C@](C)(C(=O)O)[C@@H]3CC[C@]12C)C(C)(C)O (some centres not stated) [GLOBOSTELLATIC ACID D, G] | 100 | 100 | 4 | 30.33 | inactive | 0.39 | 25 | 18 | 46.69 | 42 | 10 | – | – | – | – | – | – |
| NYSTATIN | – | – | – | – | – | – | – | – | – | – | – | – | – | – | – | 12 | – |
| CC(=O)O[C@@H]1CC[C@@]2(C)[C@@H](CC[C@]3(C)/C(=C(C)/C=C/C=C(\C)C(CC=C(C)C)O[C@@H]4OC[C@H](O)[C@H](O)[C@@H]4O)C(=O)C[C@@H]23)C1(C)C (some centres not stated) | 100 | 100 | 0 | 21.54 | inactive | 0.22 | 56 | 0 | 22.76 | 38 | – | – | – | – | – | – | – |
| C/C(C(=O)/C=C/C(C)=C/C=C/C(C)(C)O)=C1/C(=O)C[C@H]2[C@@]3(C)CC[C@H](O)C(C)(C)[C@@H]3CC[C@]12C [GLOBOSTELLETIN] | 66 | 94 | 0 | – | inactive | 5.34 | 0 | 0 | >60 | 0 | – | inactive | – | – | 12 | – | 13 |
